Measured values: article PMC3823100 (Journal of Cellular and Molecular Medicine, 2011)
Read-outs that look alike come from different tables or passages of the source.

Tests used:
Type in all cases: cell-based, human
LoVo cells [1] = test: MTT cytotoxicity assay; conditions: read-out: IC50 (μM) ± S.D. LoVo, MTT test
HCT-15 cells = test: MTT cytotoxicity assay; conditions: read-out: IC50 (μM) ± S.D. HCT-15; 72 hrs treatment, MTT test
Procedure, shortened: (§1)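 Cells grown with 10% foetal calf serum, penicillin/streptomycin and 2 mM L-glutamine (HCT-15 in RPMI, SW480 in DMEM). Exposed 72 hrs to increasing concentrations diluted from 1 mg/ml stocks in physiological solution, then MTT read-out. Mean absorbance per dose expressed as % of control versus concentration. IC50 from four-parameter logistic fit. Means ± S.D. of at least three measurements.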

DLD1 cells = test: MTT cytotoxicity assay; conditions: read-out: IC50 (μM) ± S.D. DLD1; 72 hrs treatment, MTT test
SW480 cells = test: MTT cytotoxicity assay; conditions: read-out: IC50 (μM) ± S.D. SW480; 72 hrs treatment, MTT test
Procedure, shortened: as §1

MRC-5 fibroblasts = test: MTT cytotoxicity assay, non-tumour cells; conditions: read-out: IC50 (μM) ± S.D. MRC-5, 72 hrs treatment, MTT test
HFF-1 fibroblasts = test: MTT cytotoxicity assay, non-tumour cells; conditions: read-out: IC50 (μM) ± S.D. HFF-1, 72 hrs treatment, MTT test
LoVo–OxPt cells = test: MTT cytotoxicity assay, oxaliplatin-resistant cells; conditions: read-out: IC50 (μM) ± S.D. LoVo–OxPt; 48 hrs treatment, MTT test
LoVo cells [2] = test: Nuclear DNA fragmentation ELISA; conditions: 12 hr treatment, IC50 concentration
[3] = test system: caspase-3/-7, -6, -8, -9 in LoVo cells; test: Caspase activation; conditions: 12 or 24 hrs
Procedure, shortened: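 LoVo cells (10⁶) exposed 12 or 24 hrs, then lysed in 1% Triton X-100, sucrose, 5 mM EDTA, 10 mM Tris-HCl, 2 mM DTT (pH 7.6). Lysate protein incubated 60 min at 37°C with fluorogenic AMC substrates: Ac-DEVD (caspase-3/-7), Ac-VEID (-6), Ac-IETD (-8), Ac-LEHD (-9). AMC release read at ex 370/em 460 nm. Means of at least three independent experiments ± S.D.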

[4] = test system: cytochrome c release in LoVo cells; test: Cytochrome c release; conditions: IC50 concentration, 12 hrs (CP also 6 and 24 hrs)
Procedure, shortened: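 LoVo cells (30 × 10⁶) were exposed to the test compound for 12 hrs. Cytochrome c release was then assessed by Western blotting. Values are means ± S.D. of at least three measurements.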

LoVo cells [5] = test: Alkaline single-cell gel electrophoresis assay; conditions: 12 hrs, IC50 concentration

| SMILES | IC50 (LoVo cells [1]; 72 hrs treatment) [µM] | IC50 (HCT-15 cells) [µM] | IC50 (DLD1 cells) [µM] | IC50 (SW480 cells) [µM] | IC50 (MRC-5 fibroblasts) [µM] | IC50 (HFF-1 fibroblasts) [µM] | IC50 (LoVo cells [1]; 48 hrs treatment) [µM] | IC50 (LoVo–OxPt cells) [µM] | increase in histone-DNA formation compared to controls (LoVo cells [2]) | caspase-3/-7, -6, -8, -9 activity (free AMC) [3] | cytochrome c release [4] | comet appearance / electrophoretic migration of DNA fragments (LoVo cells [5]) |
| --- | --- | --- | --- | --- | --- | --- | --- | --- | --- | --- | --- | --- |
| N.N.[Cl][Pt][Cl] [CisPt, Cisplatin] | 9.02 ± 1.34 | 16.6 ± 2.63 | 8.01 ± 2.22 | 25.2 ± 3.33 | 19.7 ± 1.31 | 23.4 ± 1.97 | – | – | – | – | – | – |
| O=C1[O][Pt]2([NH][C@@H]3CCCC[C@H]3[NH]2)[O]C1=O [OxPt, oxaliplatin] | 0.33 ± 0.17 | 2.37 ± 0.58 | 5.81 ± 1.93 | 4.2 ± 0.75 | 23.9 ± 1.35 | 27.1 ± 1.29 | 2.05 ± 0.43 | 10.9 ± 1.34 | roughly 30 fold | substantial activation of all caspases | substantial cytohrome c release | significant increase in comet appearance |
